Experimental data reported in ChEMBL document CHEMBL4007444, “Development of New Benzenesulfonamides As Potent and Selective Nav1.7 Inhibitors for the Treatment of Pain” (J Med Chem, 2017).
The source made the active and inactive calls. No cut-off for these calls is given here.

Tests used:
[1] = target: Sodium channel protein type 5 subunit alpha (Homo sapiens, UniProt Q14524); test: Inhibition of recombinant human Nav1.5 expressed in HEK293 cells assessed as reduction in peak inward current at -50 mV holding potential measured after 600 secs by IonWorks Barracuda patch-clamp assay; assay type: cell-based
Summary of the method: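 HEK293 cells expressing the channel, measured by population patch clamp on IonWorks Barracuda. External solution (mM): 137 NaCl, 4 KCl, 1 MgCl2, 1.8 CaCl2, 10 HEPES, 10 glucose, pH 7.4. Internal: K-gluconate/KCl, pH 7.2. Compound incubated 600 s between pre- and post-compound reads. Nav1.7: held at -60 mV, 300 ms at -100 mV, then 20 ms test pulse to -20 mV. Nav1.5: held at -40/-50 mV, 300 ms at -100 mV, then step to -10 mV to inactivate.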

[2] = target: Cytochrome P450 3A4 (Homo sapiens, UniProt P08684); test: Inhibition of human CYP3A4 assessed as inhibition of dealkylation
Sequence of Cytochrome P450 3A4 (P08684 whole entry): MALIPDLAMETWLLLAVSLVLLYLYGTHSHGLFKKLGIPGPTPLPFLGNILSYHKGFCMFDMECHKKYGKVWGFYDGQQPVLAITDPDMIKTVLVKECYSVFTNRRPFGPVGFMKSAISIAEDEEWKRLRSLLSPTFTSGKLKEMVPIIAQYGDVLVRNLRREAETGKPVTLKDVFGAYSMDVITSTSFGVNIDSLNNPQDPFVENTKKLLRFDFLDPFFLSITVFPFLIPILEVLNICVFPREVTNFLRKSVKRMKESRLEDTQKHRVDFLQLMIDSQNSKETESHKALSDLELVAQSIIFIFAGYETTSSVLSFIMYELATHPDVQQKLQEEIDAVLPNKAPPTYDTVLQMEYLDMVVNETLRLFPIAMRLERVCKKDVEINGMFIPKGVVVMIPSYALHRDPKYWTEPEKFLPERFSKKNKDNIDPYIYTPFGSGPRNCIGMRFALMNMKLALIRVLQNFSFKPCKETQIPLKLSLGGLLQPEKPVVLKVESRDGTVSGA

[3] = target: T1, Sodium channel protein type 9 subunit alpha (Homo sapiens, UniProt Q15858); test: Inhibition of recombinant human Nav1.7 expressed in HEK293 cells assessed as reduction in peak inward current at -60 mV holding potential measured after 600 secs by IonWorks Barracuda patch-clamp assay; assay type: cell-based
T1 sequence (Q15858 whole entry): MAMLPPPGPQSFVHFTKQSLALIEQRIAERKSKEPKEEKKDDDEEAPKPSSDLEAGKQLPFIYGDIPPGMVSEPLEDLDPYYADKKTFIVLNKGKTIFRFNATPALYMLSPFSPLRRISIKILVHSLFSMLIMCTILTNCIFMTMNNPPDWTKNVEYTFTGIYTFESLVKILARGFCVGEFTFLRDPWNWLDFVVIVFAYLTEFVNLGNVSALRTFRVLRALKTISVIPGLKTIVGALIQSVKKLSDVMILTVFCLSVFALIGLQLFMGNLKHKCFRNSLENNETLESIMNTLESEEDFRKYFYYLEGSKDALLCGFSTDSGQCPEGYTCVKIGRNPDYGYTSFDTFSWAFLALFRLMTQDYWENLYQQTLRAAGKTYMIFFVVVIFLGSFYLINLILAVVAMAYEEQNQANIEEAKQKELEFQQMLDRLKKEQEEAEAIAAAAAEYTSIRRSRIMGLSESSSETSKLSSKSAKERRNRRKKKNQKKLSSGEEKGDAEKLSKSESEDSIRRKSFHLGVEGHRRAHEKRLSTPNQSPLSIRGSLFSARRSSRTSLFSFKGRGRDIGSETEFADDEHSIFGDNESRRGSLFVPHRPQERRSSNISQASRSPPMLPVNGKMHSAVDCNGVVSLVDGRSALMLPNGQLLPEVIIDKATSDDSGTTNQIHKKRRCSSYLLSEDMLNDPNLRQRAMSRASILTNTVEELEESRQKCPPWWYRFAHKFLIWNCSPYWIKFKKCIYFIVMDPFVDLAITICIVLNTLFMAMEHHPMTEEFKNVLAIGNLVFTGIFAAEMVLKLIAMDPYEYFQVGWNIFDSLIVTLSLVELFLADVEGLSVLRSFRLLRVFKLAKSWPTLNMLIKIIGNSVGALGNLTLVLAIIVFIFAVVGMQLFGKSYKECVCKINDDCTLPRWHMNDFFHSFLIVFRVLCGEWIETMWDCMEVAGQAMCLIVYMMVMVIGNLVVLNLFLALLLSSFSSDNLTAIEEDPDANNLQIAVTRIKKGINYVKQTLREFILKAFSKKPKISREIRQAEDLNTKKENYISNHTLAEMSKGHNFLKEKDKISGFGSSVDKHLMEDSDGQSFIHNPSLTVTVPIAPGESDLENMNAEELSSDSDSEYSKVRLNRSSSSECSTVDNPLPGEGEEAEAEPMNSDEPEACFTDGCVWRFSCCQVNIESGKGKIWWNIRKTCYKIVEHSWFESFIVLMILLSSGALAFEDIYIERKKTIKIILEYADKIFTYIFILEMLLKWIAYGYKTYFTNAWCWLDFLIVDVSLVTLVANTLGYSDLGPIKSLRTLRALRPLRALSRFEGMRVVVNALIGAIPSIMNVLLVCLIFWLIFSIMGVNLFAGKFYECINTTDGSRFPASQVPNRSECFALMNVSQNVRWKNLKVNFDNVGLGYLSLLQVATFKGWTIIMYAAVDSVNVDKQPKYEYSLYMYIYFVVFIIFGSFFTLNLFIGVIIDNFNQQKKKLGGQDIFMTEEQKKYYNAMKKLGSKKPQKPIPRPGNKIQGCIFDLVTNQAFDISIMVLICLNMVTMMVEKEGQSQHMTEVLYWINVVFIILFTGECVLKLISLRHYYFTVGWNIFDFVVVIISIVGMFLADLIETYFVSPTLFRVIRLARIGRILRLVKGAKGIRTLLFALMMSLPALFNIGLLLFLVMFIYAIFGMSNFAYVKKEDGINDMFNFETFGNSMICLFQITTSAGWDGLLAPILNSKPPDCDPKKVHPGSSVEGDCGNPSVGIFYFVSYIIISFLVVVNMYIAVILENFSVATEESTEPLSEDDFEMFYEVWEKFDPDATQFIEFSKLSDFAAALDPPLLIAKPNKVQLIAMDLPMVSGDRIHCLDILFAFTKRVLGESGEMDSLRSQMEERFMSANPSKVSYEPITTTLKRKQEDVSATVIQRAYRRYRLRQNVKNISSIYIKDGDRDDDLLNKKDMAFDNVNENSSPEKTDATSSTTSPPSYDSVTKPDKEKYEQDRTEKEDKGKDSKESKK
Summary of the method: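 HEK293 cells expressing the channel, measured by population patch clamp on IonWorks Barracuda. Internal: K-gluconate/KCl, pH 7.2. Compound incubated 600 s between pre- and post-compound reads. Nav1.7: held at -60 mV, 300 ms at -100 mV, then 20 ms test pulse to -20 mV. Nav1.5: held at -40/-50 mV, 300 ms at -100 mV, then step to -10 mV to inactivate.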

[4] = target: T1, Sodium channel protein type 9 subunit alpha; test: Inhibition of recombinant human Nav1.7 expressed in HEK293 cells assessed as reduction in peak inward current at -70 mV holding potential measured after 600 secs by manual patch clamp electrophysiology assay; assay type: cell-based
Summary of the method: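 Whole-cell manual patch clamp of HEK293 cells stably expressing recombinant human Nav1.7, held at -70 mV (partially inactivated state). The pipette solution (mM) was 50 CsCl, 90 CsF, 10 NaF, 2 MgCl₂, 10 EGTA and 10 HEPES, pH 7.2, with electrodes of 1-4 MOhm. Percent inhibition of peak inward current was calculated, and IC50 came from a Hill fit to averaged percent inhibition (mean ± S.E.M.).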

[5] = target: T2, Sodium channel protein type 9 subunit alpha (Mus musculus, UniProt Q62205); test: Inhibition of recombinant mouse Nav1.7 expressed in HEK293 cells assessed as reduction in peak inward current at -70 mV holding potential measured after 600 secs by manual patch clamp electrophysiology assay; assay type: cell-based
T2 sequence (Q62205 whole entry): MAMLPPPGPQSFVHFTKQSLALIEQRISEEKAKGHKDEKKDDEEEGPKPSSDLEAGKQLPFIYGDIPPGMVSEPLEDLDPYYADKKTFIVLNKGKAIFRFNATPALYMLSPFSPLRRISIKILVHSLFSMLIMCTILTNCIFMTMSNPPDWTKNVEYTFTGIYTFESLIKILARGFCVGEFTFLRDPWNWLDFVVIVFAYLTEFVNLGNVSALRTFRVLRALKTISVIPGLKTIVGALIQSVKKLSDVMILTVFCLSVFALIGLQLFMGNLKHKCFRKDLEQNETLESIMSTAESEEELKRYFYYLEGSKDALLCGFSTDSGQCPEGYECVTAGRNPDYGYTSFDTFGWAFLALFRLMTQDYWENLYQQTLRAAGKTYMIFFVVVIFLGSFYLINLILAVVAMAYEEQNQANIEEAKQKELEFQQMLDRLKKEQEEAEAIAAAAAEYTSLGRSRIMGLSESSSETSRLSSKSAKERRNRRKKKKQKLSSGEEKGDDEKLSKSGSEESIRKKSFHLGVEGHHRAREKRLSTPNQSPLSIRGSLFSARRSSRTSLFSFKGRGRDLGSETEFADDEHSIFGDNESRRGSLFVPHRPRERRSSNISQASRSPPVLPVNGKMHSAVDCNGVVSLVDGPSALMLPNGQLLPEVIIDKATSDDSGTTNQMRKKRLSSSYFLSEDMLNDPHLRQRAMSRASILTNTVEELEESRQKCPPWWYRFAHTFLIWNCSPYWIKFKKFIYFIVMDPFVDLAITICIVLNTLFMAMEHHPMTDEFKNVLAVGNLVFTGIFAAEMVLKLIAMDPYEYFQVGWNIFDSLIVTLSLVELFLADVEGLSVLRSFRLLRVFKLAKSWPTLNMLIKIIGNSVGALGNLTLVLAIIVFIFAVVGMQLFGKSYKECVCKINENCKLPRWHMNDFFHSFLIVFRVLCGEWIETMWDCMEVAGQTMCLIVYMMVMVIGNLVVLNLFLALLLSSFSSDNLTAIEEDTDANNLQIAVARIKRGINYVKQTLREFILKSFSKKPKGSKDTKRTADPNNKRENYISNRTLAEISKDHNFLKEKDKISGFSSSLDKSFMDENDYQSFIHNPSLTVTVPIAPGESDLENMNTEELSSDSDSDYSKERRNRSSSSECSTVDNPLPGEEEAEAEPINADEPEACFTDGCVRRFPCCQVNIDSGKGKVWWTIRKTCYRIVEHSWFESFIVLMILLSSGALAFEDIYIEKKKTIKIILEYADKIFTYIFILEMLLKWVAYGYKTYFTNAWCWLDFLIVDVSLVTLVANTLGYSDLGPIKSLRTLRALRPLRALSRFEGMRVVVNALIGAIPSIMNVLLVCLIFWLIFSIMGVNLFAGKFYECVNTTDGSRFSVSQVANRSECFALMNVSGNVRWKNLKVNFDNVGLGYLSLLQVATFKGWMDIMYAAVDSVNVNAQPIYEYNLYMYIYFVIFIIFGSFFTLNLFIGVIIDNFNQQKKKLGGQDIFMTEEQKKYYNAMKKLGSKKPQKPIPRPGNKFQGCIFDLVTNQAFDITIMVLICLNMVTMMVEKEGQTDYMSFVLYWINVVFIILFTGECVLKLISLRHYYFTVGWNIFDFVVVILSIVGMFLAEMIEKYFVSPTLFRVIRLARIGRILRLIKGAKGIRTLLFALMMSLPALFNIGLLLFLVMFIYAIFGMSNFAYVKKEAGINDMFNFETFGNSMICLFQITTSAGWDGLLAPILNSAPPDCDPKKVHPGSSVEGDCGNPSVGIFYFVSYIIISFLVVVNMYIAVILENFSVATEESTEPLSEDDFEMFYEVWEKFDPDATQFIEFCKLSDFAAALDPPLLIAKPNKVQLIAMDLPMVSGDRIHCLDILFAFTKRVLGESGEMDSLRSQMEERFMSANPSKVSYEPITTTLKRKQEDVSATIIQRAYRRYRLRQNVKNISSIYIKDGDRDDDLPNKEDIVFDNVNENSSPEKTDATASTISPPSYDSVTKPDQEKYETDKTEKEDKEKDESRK
Summary of the method: (§1)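 Whole-cell manual patch clamp of HEK293 cells stably expressing recombinant Nav1.7, holding potential -70 mV (partially inactivated state). Pipette solution (mM): 50 CsCl, 90 CsF, 10 NaF, 2 MgCl2, 10 EGTA, 10 HEPES, pH 7.2; electrode resistance 1-4 MOhm. Percent inhibition of peak inward current; IC50 from a Hill fit to the averaged data; mean ± SEM.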

[6] = target: Sodium channel protein type 9 subunit alpha (Rattus norvegicus, UniProt O08562); test: Inhibition of rat Nav1.7 assessed as reduction in peak inward current at -70 mV holding potential measured after 600 secs by manual patch clamp electrophysiology assay; summary of the method: as §1
[7] = target: T2, Sodium channel protein type 9 subunit alpha; test: Inhibition of Nav1.7 in C57BL/6 mouse DRG neurons assessed as reduction in native TTX-S current amplitude by manual patch clamp electrophysiology assay
[8] = tested on: Mus musculus; test: Antinociceptive activity in CD-1 mouse assessed as reduction in formalin-stimulated paw flinching at 100 mg/kg, po administered 30 mins prior to formalin challenge measured up to 45 mins; assay type: functional, organism-based
Summary of the method: (§2)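 Male CD1 mice, oral dosing (10 mL/kg) of compound or vehicle before formalin; 20 μL of 5% formalin (w/v in saline) injected SC into the dorsal right hind paw, which carried a glued metal band, after 60 min acclimation in an individual chamber. Flinching counted automatically for 45 min: phase I is the first 5 min, phase II is 15-45 min. Mean ± SEM, n=10-14/group, ANOVA with Dunnett's test.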

[9] = Fraction unbound in CD-1 mouse plasma; assay type: ADME, cell-free
[10] = tested on: Plasma; test: Free plasma concentration in CD-1 mouse at 100 mg/kg, po measured 60 mins post dosage; settings: in vivo, 1 h
[11] = target: T1, Sodium channel protein type 9 subunit alpha; test: Inhibition of recombinant human Nav1.7 expressed in HEK293 cells assessed as reduction in peak inward current at -120 mV holding potential by manual whole-cell patch-clamp assay
[12] = tested on: Mus musculus; test: Antinociceptive activity in CD-1 mouse assessed as reduction in formalin-stimulated paw flinching at 100 mg/kg, po administered prior to formalin challenge measured up to 5 mins
[13] = tested on: Mus musculus; test: Antinociceptive activity in CD-1 mouse assessed as reduction in formalin-stimulated paw flinching at 60 mg/kg, po administered 30 mins prior to formalin challenge measured up to 5 mins; assay type: functional, organism-based; summary of the method: as §2
[14] = tested on: Mus musculus; test: Antinociceptive activity in CD-1 mouse assessed as reduction in formalin-stimulated paw flinching at 60 mg/kg, po administered 30 mins prior to formalin challenge measured up to 45 mins; assay type: functional, organism-based; summary of the method: as §2
[15] = tested on: Plasma; test: Free plasma concentration in CD-1 mouse at 60 mg/kg, po measured 60 mins post dosage; settings: in vivo, 1 h
[16] = Apparent permeability of the compound at pH 5.5 by PAMPA assay; assay type: physicochemical
[17] = Apparent permeability of the compound at pH 7.4 by PAMPA assay; assay type: physicochemical
[18] = Plasma concentration in CD-1 mouse at 30 mg/kg, po measured 75 mins post dosage; assay type: ADME, organism-based
[19] = tested on: Plasma; test: Free plasma concentration in CD-1 mouse at 30 mg/kg, po measured 75 mins post dosage; assay type: ADME, organism-based; settings: in vivo, 1.25 h
[20] = Drug uptake in CD-1 mouse DRG neurons at 30 mg/kg, po measured 75 mins post dosage; assay type: ADME, organism-based, DRG neuron; settings: read-out: Drug uptake
[21] = tested on: Mus musculus; test: Antinociceptive activity in CD-1 mouse assessed as reduction in formalin-stimulated paw flinching at 30 mg/kg, po administered 30 mins prior to formalin challenge measured up to 45 mins; assay type: functional, organism-based; summary of the method: as §2

N[C@H]1CC[C@](CCOc2cc(F)c(S(=O)(=O)Nc3ncns3)cc2F)(c2ccc(Cl)cc2)CC1
IC50 [1]: > 30 µM

O=S(=O)(Nc1nccs1)c1cc(Cl)c(NCCC2CCNCC2)cc1F
IC50 [1]: > 30 µM

O=S(=O)(Nc1nccs1)c1cc(Cl)c(NC[C@H]2CCCNC2)cc1F
IC50 [2]: 20 µM | IC50 [3]: 49 nM | IC50 [1]: > 30 µM

CC(=O)N1CCCC(CNc2cc(F)c(S(=O)(=O)Nc3nccs3)cc2Cl)C1 (racemic)
IC50 [3]: 324 nM | IC50 [1]: > 30 µM

N[C@H]1CC[C@@H](CCNc2cc(F)c(S(=O)(=O)Nc3nccs3)cc2Cl)CC1
IC50 [1]: 4.9 µM

O=S(=O)(Nc1ncns1)c1cc(F)c(OCCC2(c3ccc(Cl)cc3)CCNCC2)cc1F
IC50 [3]: 78 nM

N[C@H]1CC[C@](CCNc2cc(F)c(S(=O)(=O)Nc3nccs3)cc2Cl)(c2ccccc2)CC1
IC50 [2]: 6.7 µM | IC50 [1]: > 30 µM

CN1CCCC(CNc2cc(F)c(S(=O)(=O)Nc3nccs3)cc2Cl)C1 (racemic)
IC50 [3]: 264 nM | IC50 [1]: > 30 µM

O=S(=O)(Nc1nccs1)c1cc(Cl)c(NCC2CNCCO2)cc1F (racemic)
IC50 [2]: 20 µM | IC50 [3]: 69 nM | IC50 [1]: > 30 µM

O=S(=O)(Nc1nccs1)c1cc(Cl)c(NC[C@@H]2CCCN(O)C2)cc1F
IC50 [3]: 207 nM

N[C@H]1CC[C@@](CCOc2cc(F)c(S(=O)(=O)Nc3ncns3)cc2F)(c2ccc(Cl)cc2)CC1
IC50 [1]: > 30 µM

C[C@]1(CCOc2cc(F)c(S(=O)(=O)Nc3ncns3)cc2F)CC[C@@H](N)CC1
IC50 [3]: 78 nM | IC50 [1]: > 30 µM

N[C@H]1CC[C@@H](CNc2cc(F)c(S(=O)(=O)Nc3ncns3)cc2Cl)CC1
IC50 [2]: 2.3 µM | IC50 [1]: 2.6 µM

N[C@H]1CC[C@@](CCNc2cc(F)c(S(=O)(=O)Nc3nccs3)cc2Cl)(c2ccccc2)CC1
IC50 [2]: 9.8 µM | IC50 [1]: > 30 µM

CN[C@H]1CC[C@](CCOc2cc(F)c(S(=O)(=O)Nc3ncns3)cc2F)(c2ccccc2)CC1
IC50 [1]: > 30 µM

CN1CCC(CCNc2cc(F)c(S(=O)(=O)Nc3nccs3)cc2Cl)CC1
IC50 [1]: > 30 µM

O=S(=O)(Nc1nccs1)c1cc(Cl)c(NCC2CNC2)cc1F
IC50 [3]: 339 nM | IC50 [1]: > 30 µM

O=S(=O)(Nc1nccs1)c1cc(Cl)c(NC[C@@H]2CCCNC2)cc1F
IC50 [2]: 20 µM | IC50 [3]: 57 nM

O=S(=O)(Nc1ncns1)c1cc(F)c(OCC[C@]2(c3ccccc3)CC[C@@H](NC3CC3)CC2)cc1F
IC50 [1]: > 30 µM

N[C@H]1CC[C@@H](CNc2cc(F)c(S(=O)(=O)Nc3nccs3)cc2Cl)CC1
IC50 [4]: 4 nM | IC50 [3]: 6 nM | IC50 [1]: 1.9 µM | IC50 [5]: 7.5 nM | IC50 [6]: 12.3 nM | IC50 [7]: 6 nM | Activity [8]: inactive | fraction unbound [9]: 0.08 | Cp(f) [10]: 0.32 µM | IC50 [11]: 9.4 µM | Activity [12]: inactive

N[C@H]1CC[C@](CCOc2cc(F)c(S(=O)(=O)Nc3ncns3)cc2F)(c2ccccc2)CC1
IC50 [3]: 15 nM | IC50 [1]: > 30 µM

N[C@H]1CC[C@](CCOc2cc(F)c(S(=O)(=O)Nc3ncns3)cc2Cl)(c2ccccc2)CC1
IC50 [1]: > 30 µM

O=S(=O)(Nc1nccs1)c1cc(Cl)c(NC[C@H]2CCCN(O)C2)cc1F
IC50 [3]: 186 nM

O=S(=O)(Nc1nccs1)c1cc(Cl)c(NCC23CCCN2CCC3)cc1F
Activity [13]: inactive | Activity [14]: Active | Cp(f) [15]: 1.27 µM

O=S(=O)(Nc1ncns1)c1cc(Cl)c(NCCC2CCCCN2)cc1F (racemic)
IC50 [3]: 15 nM

O=S(=O)(Nc1ncns1)c1cc(F)c(OCC[C@]2(c3ccccc3)CC[C@H](NC3CC3)CC2)cc1F
IC50 [1]: > 30 µM

O=S(=O)(Nc1nccs1)c1cc(Cl)c(NCC2(CN3CCCC3)CC2)cc1F
IC50 [2]: 20 µM | IC50 [4]: 12 nM | IC50 [1]: 5.1 µM | IC50 [5]: 51 nM | Papp [16]: 4.7 ×10⁻⁶ cm/s | Papp [17]: 94.9 ×10⁻⁶ cm/s | fraction unbound [9]: 0.2 | concentration at 1.25 h [18]: 1200 nM | Cp(f) [19]: 0.24 µM | concentration at 1.25 h [20]: 1500 nM | Activity [21]: Active

O=S(=O)(Nc1ncns1)c1cc(F)c(OCC2(c3ccc(Cl)cc3)CCNCC2)cc1F
IC50 [3]: 900 nM

CN1C(C)(C)CC(Nc2cc(F)c(S(=O)(=O)Nc3nccs3)cc2Cl)CC1(C)C
IC50 [2]: 20 µM | IC50 [4]: 17 nM | IC50 [3]: 27 nM | IC50 [1]: > 30 µM | IC50 [5]: 30 nM | Papp [16]: 2.3 ×10⁻⁶ cm/s | Papp [17]: 24.1 ×10⁻⁶ cm/s | fraction unbound [9]: 0.23 | concentration at 1.25 h [18]: 1100 nM | Cp(f) [19]: 0.28 µM | concentration at 1.25 h [20]: 1500 nM

O=S(=O)(Nc1ncns1)c1cc(F)c(OC[C@@H]2CNCC[C@H]2c2ccc(Cl)cc2)cc1F
IC50 [3]: 2 nM

O=S(=O)(Nc1nccs1)c1cc(Cl)c(NCCC2CCNC2)cc1F (racemic)
IC50 [3]: 14 nM | IC50 [1]: > 30 µM

O=S(=O)(Nc1nccs1)c1cc(Cl)c(NCCC2CNC2)cc1F
IC50 [1]: > 30 µM

N[C@H]1CC[C@@](CCOc2cc(F)c(S(=O)(=O)Nc3ncns3)cc2Cl)(c2ccccc2)CC1
IC50 [1]: > 30 µM

N[C@H]1CC[C@@](CCOc2cc(F)c(S(=O)(=O)Nc3ncns3)cc2F)(c2ccccc2)CC1
IC50 [3]: 473 nM | IC50 [1]: > 30 µM

CN[C@H]1CC[C@@](CCOc2cc(F)c(S(=O)(=O)Nc3ncns3)cc2F)(c2ccccc2)CC1
IC50 [1]: > 30 µM

N[C@H]1CC[C@H](CNc2cc(F)c(S(=O)(=O)Nc3nccs3)cc2Cl)CC1
IC50 [1]: > 30 µM

C[C@]1(CCOc2cc(F)c(S(=O)(=O)Nc3ncns3)cc2F)CC[C@H](N)CC1
IC50 [3]: 383 nM | IC50 [1]: > 30 µM
